# Reference: ChEMBL document CHEMBL4304791, “DABMA: A Derivative of ABMA with Improved Broad-Spectrum Inhibitory Activity of Toxins and Viruses” (ACS Med Chem Lett, 2019)
# Active and inactive are the calls of the source. The calls are words filed in the database; no cut-off is given here.
# How the values were obtained:
# [1] = tested on: Vero; assay: Selectivity index, ratio of CC50 for cytotoxicity against African green monkey Vero cells to EC50 for cytoprotective activity in TcsL-induced cytotoxicity in African green monkey Vero cells; design: species or system Chlorocebus sabaeus
# [2] = tested on: A549; assay: Induction of morphological changes in human A549 cells assessed as change in mitochondria at 30 uM incubated for 24 hrs by MitoTracker Red based inverted microscopic method; format: functional, cell-based
# [3] = tested on: L929; assay: Cytoprotective activity in Pseudomonas aeruginosa exotoxin-induced toxicity in mouse L929 cells assessed as protection of protein synthesis after 18 hrs followed by replacement of [14c]-Leucine containing medium and measured after 4 hrs by liquid scintillation analysis by liquid scintillation analysis; format: functional, cell-based
# Method in brief: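 L929 cells were intoxicated with increasing doses of Pseudomonas exotoxin A for 18 h with compound (30 μM) or DMSO present. Protein synthesis was measured; duplicate wells, mean ± SD, one representative experiment (n = 3).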
# [4] = Cytotoxicity against human HeLa cells assessed as reduction in cell viability incubated for 20 hrs by Alamar blue assay; format: cell-based
# [5] = tested on: A549; assay: Increase in cholesterol accumulation in human A549 cells at 30 uM incubated for 18 hrs by choelesterol-avid filipin-3 staining based confocal microscopic analysis; format: functional, cell-based
# Method in brief: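 A549 cells were treated 18 h with compound or DMSO, fixed, and stained with Filipin III for cholesterol. Confocal imaging; fluorescence quantified in >30 cells (mean ± SEM), unpaired t test versus DMSO.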
# [6] = tested on: A-431; assay: Cytoprotection activity in human A431 cells assessed as inhibition of diphtheria induced toxicity incubated for 20 hrs followed by replacement of [14c]-Leucine containing medium and measured after 4 hrs by liquid scintillation analysis; format: functional, cell-based
# [7] = tested on: DLD-1; assay: Cytoprotection activity in human DLD1 cells assessed as inhibition of diphtheria induced toxicity incubated for 20 hrs followed by replacement of [14c]-Leucine containing medium and measured after 4 hrs by liquid scintillation analysis; format: functional, cell-based
# [8] = Selectivity index, ratio of CC50 for cytotoxicity against mouse L929 cells to EC50 for cytoprotective activity in Pseudomonas aeruginosa exotoxin-induced cytotoxicity in mouse L929 cells; format: toxicity, cell-based; conditions: read-out: Ratio CC50/EC50
# [9] = tested on: Vero; assay: Inhibition of TcsL-induced cytotoxicity against African green monkey Vero cells assessed as reversal of toxin-induced cell rounding after 16 hrs by inverted microscopic analysis; format: functional, cell-based; conditions: Chlorocebus sabaeus
# Method in brief: (§1)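 Vero cells were given compound (30 μM) or DMSO, then increasing doses of TcdB for 4 h or TcsL for 16 h. Cell rounding was imaged by inverted microscope. Rounded cells were counted and normalised to total Hoechst-counterstained cells (>100 cells per treatment).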
# [10] = tested on: A549; assay: Inhibition of diphtheria induced toxicity in human A549 cells assessed as protection factor at 15 uM incubated for 20 hrs in presence of bafilomycin A1 followed by replacement of [14c]-Leucine containing medium and measured after 4 hrs by liquid scintillation analysis relative to untreated control; format: functional
# Method in brief: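 A549 cells were incubated with Baf A1 (0.15 nM), DABMA (15 μM), both, or DMSO vehicle before DT was added, with the compounds kept present throughout. Toxin protection was read as protein synthesis and expressed as protection factor.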
# [11] = tested on: A549; assay: Inhibition of colony formation in human A549 cells assessed as reduction in colony forming unit at 30 to 60 uM incubated for 16 hrs followed by fresh medium supplementation and measured after 7 days by crystal violet-staining based assay; format: cell-based; conditions: a549, 16 h
# Method in brief: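 Colony-forming assay of A549 cells with compound at 30 or 60 μM, DMSO vehicle, and paclitaxel (5 μM) as positive control; n = 2.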
# [12] = tested on: A549; assay: Selectivity index, ratio of CC50 for cytotoxicity against human A549 cells to EC50 for cytoprotective activity in diphtheria-induced cytotoxicity in human A549 cells
# [13] = tested on: A549; assay: Induction of lysosomal activation in human A549 cells assessed as increase in endosomal volume by measuring Rab7 expression at 30 uM incubated for 6 hrs by immunostaining based confocal microscopic analysis; format: functional, cell-based
# Method in brief: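 A549 cells were pretreated 6 h with compound or DMSO and immunostained for Rab7, with DAPI nuclei. Confocal imaging; fluorescence quantified in >30 cells (mean ± SEM), unpaired t test versus DMSO.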
# [14] = tested on: Zaire ebolavirus; assay: Antiviral activity against Zaire EBOV-Mayinga expressing GFP infected in human HeLa cells preincubated for 1 hr followed by viral infection after 24 hrs by DAPI-staining based fluorescence assay; format: functional, organism-based; conditions: Zaire, 1976, HeLa
# [15] = tested on: HeLa; assay: Cytotoxicity against human HeLa cells assessed as reduction in cell viability at >100 uM incubated for 20 hrs by Alamar blue assay; format: cell-based
# [16] = tested on: A549; assay: Cytotoxicity against human A549 cells assessed as reduction in cell viability at 15 uM incubated for 20 hrs in presence of bafilomycin A1; format: cell-based; conditions: a549, 20 h
# [17] = tested on: A549; assay: Induction of lysosomal activation in human A549 cells assessed as increase in endosomal volume by measuring Lamp 1 expression at 30 uM incubated for 6 hrs by immunostaining based confocal microscopic analysis; format: functional, cell-based
# [18] = tested on: Vero; assay: Inhibition of TcsL-induced cytotoxicity against African green monkey Vero cells assessed as reversal of toxin-induced cell rounding at 30 uM in presence of TcsL after 16 hrs by inverted microscopic analysis relative to ABMA; format: functional, Chlorocebus sabaeus; method in brief: as §1
# [19] = tested on: Zaire ebolavirus; assay: Potency index, ratio of ABMA EC50 to compound EC50 for antiviral activity against Zaire Ebola virus -Mayinga expressing GFP infected in human HeLa cells; format: functional, 1976
# [20] = tested on: A549; assay: Induction of morphological changes in human A549 cells assessed as change in endoplasmic reticulum at 30 uM incubated for 24 hrs by cyto-painter dye based inverted microscopic method; format: functional, cell-based
# [21] = tested on: Vero; assay: Cytoprotection activity in African green monkey Vero cells assessed as inhibition of diphtheria induced toxicity incubated for 20 hrs followed by replacement of [14c]-Leucine containing medium and measured after 4 hrs by liquid scintillation analysis; format: functional, cell-based; conditions: Chlorocebus sabaeus
# [22] = tested on: HUVEC; assay: Cytoprotection activity in HUVEC assessed as inhibition of diphtheria induced toxicity by measuring protein synthesis at 15 to 60 uM incubated for 20 hrs followed by replacement of [14c]-Leucine containing medium and measured after 4 hrs by liquid scintillation analysis; format: functional, cell-based; conditions: Homo sapiens
# [23] = tested on: PC-3; assay: Cytoprotection activity in human PC3 cells assessed as inhibition of diphtheria induced toxicity incubated for 20 hrs followed by replacement of [14c]-Leucine containing medium and measured after 4 hrs by liquid scintillation analysis; format: functional, cell-based
# [24] = tested on: Zaire ebolavirus; assay: Antiviral activity against Zaire EBOV-mayinga expressing GFP infected in human HeLa cells preincubated for 1 hr followed by viral infection after 24 hrs by DAPI-staining based fluorescence assay relative to control; format: functional, 1976
# [25] = tested on: Vero; assay: Selectivity index, ratio of CC50 for cytotoxicity against African green monkey Vero cells to EC50 for cytoprotective activity in TcdB-induced cytotoxicity in African green monkey Vero cells; design: species or system Chlorocebus sabaeus
# [26] = tested on: Vero; assay: Inhibition of TcdB-induced cytotoxicity against African green monkey Vero cells assessed as reversal of toxin-induced cell rounding after 4 hrs by inverted microscopic analysis; format: functional, cell-based; conditions: Chlorocebus sabaeus; method in brief: as §1
# [27] = tested on: A549; assay: Cytoprotection activity against diphtheria toxin-induced cytotoxicity against human A549 cells assessed as effect on protein synthesis incubated for 20 hrs followed by replacement of [14c]-Leucine containing medium and measured after 4 hrs by liquid scintillation analysis; format: functional, cell-based
# Method in brief: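 A549 cells were incubated with compound and then challenged with increasing DT concentrations. DT cytotoxicity was read as protein synthesis inhibition. Data are mean of duplicate wells ± SD from one representative experiment (n = 3).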
# [28] = Selectivity index, ratio of CC50 for cytotoxicity against human HeLa cells to ratio of EC50 for Antiviral activity against Zaire EBOV-mayinga strain expressing GFP infected in human HeLa cells; format: toxicity, cell-based; conditions: read-out: Ratio CC50/EC50
compound,measurement,setting,value
COc1ccc(Br)cc1CNC12CC3CC(C)(CC(C)(C3)C1)C2,Ratio CC50/EC50,[1],7.38
same,Activity,[2],inactive
same,EC50,[3],20.8 µM
same,CC50 at 20 h,[4],117 µM
same,Activity,[5],Active
same,Activity,[6],Active
same,Activity,[7],Active
same,selectivity ratio,[8],4.35
same,EC50,[9],15.8 µM
same,fold change (FC),[10],300
same,Activity,[11],Non-Toxic
same,Ratio CC50/EC50,[12],4.7
same,Activity,[13],Active
same,EC50,[14],0.908 µM
same,Activity,[15],Toxic
same,Activity,[16],Non-Toxic
same,Activity,[17],Active
same,fold change (FC),[18],5.6
same,Ratio EC50,[19],6.6
same,Activity,[20],inactive
same,Activity,[21],Active
same,Activity,[22],Active
same,Activity,[23],Active
same,inhibition (INH),[24],>50%
same,Ratio CC50/EC50,[25],6.34
same,EC50,[26],38.6 µM
same,EC50,[27],25.7 µM
same,selectivity ratio,[28],120
